Measured values collected from several papers.
Protocols differ between the studies behind these lines.
Organism: Klebsiella pneumoniae
Read-out: microbial growth

NC1CCc2c1[nH]c1ccc(Cl)c(Cl)c21 (stereo not shown) has an MIC of 8 µg/mL (broth dilution; ATCC10031).
CC1=NN(CNC(=O)c2ccccc2)C(=O)C1=NNn1c(-c2ccccc2)nc2ccccc2c1=O has an MIC of 51.9 µM (broth dilution; 24 h).
With NCCCNC1CCCCc2c1[nH]c1ccc(Br)cc21 (stereo not shown) the MIC was 8 µg/mL (broth dilution; ATCC10031).
CO[C@H]1/C=C/O[C@@]2(C)Oc3c(C)c(O)c4c(O)c(c(/C=N/N5CCN(C)CC5)c(O)c4c3C2=O)NC(=O)/C(C)=C\C=C\[C@H](C)[C@H](O)[C@@H](C)[C@@H](O)[C@@H](C)[C@H](OC(C)=O)[C@@H]1C has an MIC of 10 µM (broth dilution; ATCC700603).
For CN(C)c1ccc(-c2ccc3cc4c(c(O)c3c2)C(=O)C2=C(O)[C@]3(O)C(=O)C(C(N)=O)=C(O)[C@@H](N(C)C)[C@@H]3C[C@@H]2C4)cc1, the MIC was 32 µg/mL (broth dilution; ATCC13883).
For O=C1NN=C(N=Cc2ccc(O)cc2O)C1=NNn1c(-c2ccccc2)nc2ccccc2c1=O, the MIC was 53.5 µM (broth dilution; 24 h).
For Cc1c(CN(C)C(=O)/C=C/c2cnc3c(c2)CC(CCN)C(=O)N3)oc2ccccc12.Cl (stereo not shown), the MIC was 16 µg/mL (broth dilution; BAA1705).
CN(C)[C@@H]1C(O)=C(C(N)=O)C(=O)[C@@]2(O)C(O)=C3C(=O)c4c(cc5ccc(CN(C)S(C)(=O)=O)cc5c4O)C[C@H]3C[C@@H]12 has an MIC of 32 µg/mL (broth dilution; ATCC13883).
C=C[C@]1(C)C[C@@H](OC(=O)CS[C@@H]2C[C@H]3CC[C@@H](C2)N3C)[C@]2(C)[C@H](C)CC[C@]3(CCC(=O)[C@H]32)[C@@H](C)[C@@H]1O has an MIC of 160 µM (broth dilution; ATCC700603).
CN(C)[C@@H]1C(O)=C(C(N)=O)C(=O)[C@@]2(O)C(O)=C3C(=O)c4c(cc5ccc(-c6cccnc6)cc5c4O)C[C@H]3C[C@@H]12 has an MIC of 32 µg/mL (broth dilution; ATCC13883).
For CCc1c(Cl)c(O)c(Cl)c(O)c1C(=O)O[C@H]1[C@H](O)[C@H](OC)[C@H](OC/C2=C\C=C\C[C@H](O)/C(C)=C/[C@H](CC)[C@@H](O[C@@H]3OC(C)(C)[C@@H](OC(=O)C(C)C)[C@H](O)[C@@H]3O)/C(C)=C/C(C)=C/C[C@@H]([C@@H](C)O)OC2=O)O[C@@H]1C, the MIC was 320 µM (broth dilution; ATCC700603).
With CN(C)[C@@H]1C(O)=C(C(N)=O)C(=O)[C@@]2(O)C(O)=C3C(=O)c4c(cc5ccc(CN6CC(F)(F)C6)cc5c4O)C[C@H]3C[C@@H]12 the MIC was 32 µg/mL (broth dilution; ATCC13883).
For Cc1c(CN(C)C(=O)/C=C/c2cnc3c(c2)CCC(=O)N3)oc2ccccc12, the MIC was greater than 32 µg/mL (broth dilution).
For O=C(Nc1ccc(S(=O)(=O)c2nccs2)cc1)c1cc(N=Nc2nccs2)ccc1O, the MIC was 100 µg/mL (broth dilution).
CC1(C)S[C@@H]2[C@H](/N=C/N3CCCCCC3)C(=O)N2[C@H]1C(=O)O gave an MIC of 2.5 µM (broth dilution; ATCC700603).
CCCCCCC#Cc1cncc(-c2nnc(SCc3ccc([N+](=O)[O-])o3)n2C)c1 has an MIC of no less than 20 µg/mL.
For CN[C@H](CC(C)C)C(=O)N[C@H]1C(=O)N[C@@H](CC(N)=O)C(=O)N[C@H]2C(=O)N[C@H]3C(=O)N[C@H](C(=O)N[C@H](C(=O)O)c4cc(O)cc(O)c4-c4cc3ccc4O)[C@H](O)c3ccc(c(Cl)c3)Oc3cc2cc(c3O[C@@H]2O[C@H](CO)[C@@H](O)[C@H](O)[C@H]2O[C@H]2C[C@](C)(N)[C@H](O)[C@H](C)O2)Oc2ccc(cc2Cl)[C@H]1O, the MIC was greater than 128 µM (broth dilution; ATCC43816).
With CC(=O)O[C@H]1C[C@@]2(C)[C@@H](C[C@@H](O)[C@H]3[C@@]4(C)CC[C@@H](O)[C@@H](C)[C@@H]4CC[C@@]32C)/C1=C(\CCC=C(C)C)C(=O)O the MIC was 640 µM (broth dilution; ATCC700603).
For CC1=NN(CNC(=O)c2ccccn2)C(=O)C1=NNn1c(-c2ccccc2)nc2ccccc2c1=O, the MIC was 52 µM (broth dilution; 24 h).
With CN(C)Cc1ccc2c(N(C)C)c3c(c(O)c2c1)C(=O)C1=C(O)[C@]2(O)C(=O)C(C(N)=O)=C(O)[C@@H](N(C)C)[C@@H]2C[C@@H]1C3 the MIC was 4 µg/mL (broth dilution; ATCC13883).
The MIC of Cc1c(CN(C)C(=O)/C=C/c2cnc3c(c2)CC(NC(=O)OC(C)(C)C)C(=O)N3)oc2ccccc12 (stereo not shown) is reported as greater than 32 µg/mL (broth dilution).
CCCCCCC#Cc1cncc(-c2nnc(SCc3ccc(Cl)c(F)c3)n2C)c1 gave an MIC of no less than 20 µg/mL.
The MIC of CC(C)Oc1c(NC(=O)c2ccc(NC(=O)c3ccc(NC(=O)[C@H](CC(N)=O)NC(=O)c4ccc(NC(=O)c5ccc(C#N)cn5)cc4)cc3)c(OC(C)C)c2O)ccc(C(=O)O)c1O is reported as 4 µg/mL (DSM30104).
The MIC of O=C1CN(/N=C/c2ccc([N+](=O)[O-])o2)C(=O)N1 is reported as 320 µM (broth dilution; ATCC700603).
For CNC(C)C1CCC(N)C(OC2C(N)CC(N)C(OC3OCC(C)(O)C(NC)C3O)C2O)O1 (stereo not shown), the MIC was 0.25 µg/mL.
CC1(C)S[C@@H]2[C@H](NC(=O)COc3ccccc3)C(=O)N2[C@H]1C(=O)O has an MIC of greater than 128 µg/mL (18 h, clinical isolate).
C/C(=C\c1ccc(C#N)cc1)C(=O)Nc1ccc(C(=O)N[C@@H](CC(N)=O)C(=O)Nc2ccc(C(=O)Nc3ccc(C(=O)Nc4ccc(C(=O)O)cc4)c(O)c3OC(C)C)cc2)cc1 has an MIC of greater than 64 µg/mL (DSM30104).
The MIC of CC(C)(O/N=C(\C(=O)N[C@@H]1C(=O)N2C(C(=O)[O-])=C(C[n+]3ccccc3)CS[C@H]12)c1csc(N)n1)C(=O)O is reported as 5 µM (broth dilution; ATCC700603).
O=C(O)c1cn(C2CC2)c2cc(N3CCNCC3)c(F)cc2c1=O gave an MIC of 0.57 µM (broth dilution; 24 h).
The MIC of CCCCCCC#Cc1cncc(-c2nnc(SCc3ccc([N+](=O)[O-])o3)n2C2CC2)c1 is reported as no less than 20 µg/mL.
For CNC(=O)c1cc(Oc2ccc(NC(=O)Nc3ccc(Cl)c(C(F)(F)F)c3)cc2)ccn1, the MIC was greater than 100 µM (DSM30104).
For O=[N+]([O-])c1ccc(/C=N/Nc2nc(Nc3ccccc3)nc(N3CCOCC3)n2)o1, the MIC was greater than 120 µM.
With CC(C)(O/N=C(\C(=O)N[C@@H]1C(=O)N2C(C(=O)[O-])=C(C[n+]3ccccc3)CS[C@H]12)c1csc(N)n1)C(=O)O the MIC was 2 µg/mL (broth dilution; ATCC10031; 18 h).
The MIC of CCCCCCC#Cc1cncc(-c2nnc(SCc3ccc([N+](=O)[O-])cc3)n2C)c1 is reported as no less than 20 µg/mL.
O=C(Nc1ccc(F)c(Cl)c1)c1cc(Cl)ccc1O has an MIC of greater than 64 µg/mL (broth dilution; BAA1705).
For NC1CCCCc2c1[nH]c1ccc(Br)cc21 (stereo not shown), the MIC was 16 µg/mL (broth dilution; ATCC10031).
For O=C1NN=C(N=Cc2ccc(O)c(O)c2)C1=NNn1c(-c2ccccc2)nc2ccccc2c1=O, the MIC was 53.5 µM (broth dilution; 24 h).
With CC[C@H]1OC(=O)[C@H](C)[C@@H](O[C@H]2C[C@@](C)(OC)[C@@H](O)[C@H](C)O2)[C@H](C)[C@@H](O[C@@H]2O[C@H](C)C[C@H](N(C)C)[C@H]2O)[C@](C)(O)C[C@@H](C)C(=O)[C@H](C)[C@@H](O)[C@]1(C)O the MIC was 160 µM (broth dilution; ATCC700603).
CC1=NN(CNc2ccccc2[N+](=O)[O-])C(=O)C1=NNn1c(-c2ccccc2)nc2ccccc2c1=O has an MIC of 50.4 µM (broth dilution; 24 h).
CN[C@@H]1[C@@H](O)[C@@H](O[C@@H]2[C@@H](O)[C@H](O[C@H]3OC(CNCCO)=CC[C@H]3N)[C@@H](N)C[C@H]2NC(=O)[C@@H](O)CCN)OC[C@]1(C)O gave an MIC of 0.25 to 0.5 µg/mL.
